This passage reports Activity and UI results from ChEMBL document CHEMBL1143162, “Synthesis and pharmacological evaluation of pyrazoline derivatives as new anti-inflammatory and analgesic agents” (Bioorg Med Chem Lett, 2008).

Data set [1] has as its system Rattus norvegicus. The experiment in a line: Antiinflammatory activity against carrageenan-induced hind paw edema in rat at 41 umol/kg, po after 4 hrs relative to flurbiprophen. Type of data set: functional. The method, boiled down:
(§1)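 Given orally to rats at a dose equimolar to 10 mg/kg (41 µmol/kg) of the reference drug. Paw-oedema % inhibition was calculated at both 3 h and 4 h after dosing.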
On the technique in general: The carrageenan paw model is a standard test of acute inflammation.

For data set [2], the system named is Rattus norvegicus. The experiment in a line: Antiinflammatory activity against carrageenan-induced hind paw edema in rat at 41 umol/kg, po after 3 hrs relative to flurbiprophen. Type of data set: functional. The method, boiled down:
as §1

A further data set concerns Gastric mucosa. The experiment in a line: Inhibition of lipid peroxidation in mouse gastric mucosa tissue assessed as malondialdehyde level per 100 mg tissue relative to flurbiprophen. Type of data set: functional, tissue-based. The method, boiled down: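 Animals receive the oral dose used in the ulcerogenic study, equimolar to 30 mg/kg flurbiprofen. Lipid peroxidation in the tissue is read as MDA content in nmol per 100 mg tissue, given as mean ± SEM (n = 6). Comparison is against the standard by ANOVA with Dunnett's test.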

Data set [3] relates to Mus musculus. Kind of data set: Analgesic activity in mouse at 41 umol/kg, po by tail immersion method relative to flurbiprophen. Type of data set: functional. The method, boiled down:
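Tail-immersion test in mice, oral dose of 41 µmol/kg. Tail reaction time (s) was read before dosing (0 h) and 4 h after dosing. % inhibition was calculated relative to each animal's pre-treatment value. n = 6, compared by paired Student's t test.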

In the next data set the test system is Liver. The experiment in a line: Hepatotoxicity in rat assessed as hepatocyte necrosis. Type of data set: toxicity, tissue-based. As to conditions: hepatocytes.
For data set [4], the system named is Mus musculus. The experiment in a line: Ulcerogenic effect in mouse at 123 umol/kg, po relative to flurbiprophen. Type of data set: toxicity, organism-based. The conditions noted are these: in vivo. The method, boiled down:
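Acute ulcerogenic test with oral dosing at an amount equimolar to 30 mg/kg flurbiprofen. Gastric damage is scored as a severity index, given as mean ± SEM (n = 6). Comparison is against the standard by ANOVA with Dunnett's multiple comparison test.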

With `CN(C)c1ccc(C2CC(c3ccc(-c4ccccc4)cc3)=NN2C(=O)c2ccccc2)cc1` (stereo not drawn), the Activity is listed as 35.08% with Rattus norvegicus [1] and 33.32% in the data set on Rattus norvegicus [2].
The corresponding values for `Cc1ccc(C2CC(c3ccc(-c4ccccc4)cc3)=NN2C(=O)c2ccccc2)cc1` (stereo not drawn) are 31.57% and 29.82%.
Regarding `COc1cc(OC)c(C2CC(c3ccc(-c4ccccc4)cc3)=NN2C(=O)c2ccccc2)c(OC)c1` (stereo not drawn), the Activity with Rattus norvegicus [1] was 75.38%; in the data set on Gastric mucosa it was 5.18 nmol; in the data set on Mus musculus [3] it was 43.2%; in the data set on Liver, “Non-toxic”; in the data set with Rattus norvegicus [2], 73.68%. For the same compound, in the data set with Mus musculus [4], the UI turned out to be 0.583.
On to `CN(C)c1ccc(C2CC(c3ccc(-c4ccccc4)cc3)=NN2)cc1` (stereo not drawn), for which the Activity in the data set on Rattus norvegicus [1] amounted to 36.84%; with Rattus norvegicus [2] it was 33.33%.
The like results for `c1ccc(-c2ccc(C3=NNC(c4ccccc4)C3)cc2)cc1` (stereo not drawn) were, in that order, 38.6% and 35.08%.
`CC(C(=O)O)c1ccc(-c2ccccc2)c(F)c1` (stereo not drawn) [FLURBIPROFEN]: the Activity with Rattus norvegicus [1] came to 80.69%; with Gastric mucosa it was 7.51 nmol; in the data set on Mus musculus [3] it was 69.5%; in the data set with Rattus norvegicus [2] it was 73.68%. Also, the UI in the data set on Mus musculus [4] came to 1.666.
Turning to `O=C(c1ccccc1)N1N=C(c2ccc(-c3ccccc3)cc2)CC1c1ccc(Cl)cc1` (stereo not drawn), the Activity with Rattus norvegicus [1] amounted to 42.1%; with Rattus norvegicus [2] it was 35.08%.
Consider `Clc1ccc(C2CC(c3ccc(-c4ccccc4)cc3)=NN2)cc1` (stereo not drawn), for which the Activity was 28.06% with Rattus norvegicus [1] and 22.8% in the data set with Rattus norvegicus [2].
As for `Cc1ccc(C2CC(c3ccc(-c4ccccc4)cc3)=NN2)cc1` (stereo not drawn), the Activity was 82.45% with Rattus norvegicus [1]; 5.04 nmol in the data set with Gastric mucosa; 72.9% with Mus musculus [3]; “Non-toxic” in the data set with Liver; 73.69% in the data set on Rattus norvegicus [2]. In the data set with Mus musculus [4], this compound displayed a UI of 0.5.
Consider `COc1ccc(C2CC(c3ccc(-c4ccccc4)cc3)=NN2C(=O)c2ccccc2)cc1` (stereo not drawn), for which the Activity in the data set on Rattus norvegicus [1] is 47.36%; in the data set with Rattus norvegicus [2] it was 40.34%.
`COc1ccc(C2CC(c3ccc(-c4ccccc4)cc3)=NN2)cc1OC` (stereo not drawn): the Activity with Rattus norvegicus [1] is recorded as 40.35%; in the data set on Rattus norvegicus [2] it was 35.08%.
For the compound `COc1cc(OC)c(C2CC(c3ccc(-c4ccccc4)cc3)=NN2)c(OC)c1` (stereo not drawn), the Activity with Rattus norvegicus [1] stood at 82.45%; with Gastric mucosa, 5.58 nmol; with Mus musculus [3], 28.6%; in the data set on Rattus norvegicus [2] it was 80.7%. Besides, the UI in the data set on Mus musculus [4] is recorded as 0.833.
As to `O=C(c1ccccc1)N1N=C(c2ccc(-c3ccccc3)cc2)CC1c1ccccc1` (stereo not drawn), the Activity came out at 33.32% with Rattus norvegicus [1] and 28.06% in the data set on Rattus norvegicus [2].
In the case of `O=C(c1ccccc1)N1N=C(c2ccc(-c3ccccc3)cc2)CC1c1ccccc1Cl` (stereo not drawn), the Activity in the data set on Rattus norvegicus [1] came to 38.59%; with Rattus norvegicus [2], 31.57%.
The like results for `COc1ccc(C2CC(c3ccc(-c4ccccc4)cc3)=NN2)cc1` (stereo not drawn) were, in that order, 36.83% and 35.08%.
With `COc1ccc(C2CC(c3ccc(-c4ccccc4)cc3)=NN2C(=O)c2ccccc2)cc1OC` (stereo not drawn), the Activity with Rattus norvegicus [1] is on record as 35.08%; with Rattus norvegicus [2] it was 28.06%.
For `Clc1ccccc1C1CC(c2ccc(-c3ccccc3)cc2)=NN1` (stereo not drawn), the Activity in the data set with Rattus norvegicus [1] and in the data set on Rattus norvegicus [2] was 31.57% in each case.
